Assay results of several laboratories.
Compare with care: the assays were run in different laboratories.
Target: Protein kinase C zeta type (PRKCZ, Homo sapiens, UniProt Q05513)
One construct used (Q05513 1-592): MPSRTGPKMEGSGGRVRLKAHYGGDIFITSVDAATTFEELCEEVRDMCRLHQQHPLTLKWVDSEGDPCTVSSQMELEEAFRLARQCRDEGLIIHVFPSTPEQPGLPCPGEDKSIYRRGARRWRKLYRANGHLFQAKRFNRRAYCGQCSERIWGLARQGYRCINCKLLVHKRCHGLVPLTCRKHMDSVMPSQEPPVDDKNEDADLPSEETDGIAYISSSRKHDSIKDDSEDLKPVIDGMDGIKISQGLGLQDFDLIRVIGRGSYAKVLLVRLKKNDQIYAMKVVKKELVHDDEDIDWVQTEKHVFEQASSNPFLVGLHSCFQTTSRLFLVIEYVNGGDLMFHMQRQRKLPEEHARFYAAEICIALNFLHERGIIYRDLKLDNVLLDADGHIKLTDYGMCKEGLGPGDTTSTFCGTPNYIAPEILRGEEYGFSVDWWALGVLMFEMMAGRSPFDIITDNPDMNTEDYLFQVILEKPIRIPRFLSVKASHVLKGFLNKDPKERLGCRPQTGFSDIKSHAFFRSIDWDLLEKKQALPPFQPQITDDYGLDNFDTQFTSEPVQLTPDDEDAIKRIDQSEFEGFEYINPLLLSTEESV

`CC(C)(C)c1nc2c(s1)c1nc(N)ncc1c1ccc(NS(=O)(=O)c3c(F)cccc3F)c(F)c12` has a remaining activity of 107% (enzyme activity, inhibitor, radiometric; 1 µM).
`Nc1nc(Nc2ccccc2)sc1C(=O)c1c(F)cccc1F` has a remaining activity of 83% (enzyme activity, inhibitor; 10 µM).
For `Cc1ccc(NC(=O)c2ccc(C)c(C(F)(F)F)c2)cc1C#Cc1nn(C2CCC(O)CC2)c2ncnc(N)c12` (centres unmarked), the remaining signal was 99% (cell-free assay; 10 µM).
`Cc1ccc(Nc2nccc(N(C)c3ccc4c(C)n(C)nc4c3)n2)cc1S(N)(=O)=O` gave an inhibition of -3% (enzyme activity, inhibitor; 0.3 µM).
With `CCCCNc1ncc2c(-c3ccc(F)cc3)nn(C[C@H]3CC[C@H](N)CC3)c2n1` the inhibition was -19.6% (target engagement in cells, inhibitor, chemoproteomics; 20 mM).
`CCC1(CC)NC(=O)c2c(c3ccc(Cl)c(Cl)c3n2C)C1C#N` (centres unmarked) has a ΔTm of -0.4 °C (thermal stability, DSF; 10 µM).
`O=C1NC(=O)c2cc(Nc3ccc(F)cc3)c(Nc3ccc(F)cc3)cc21` gave a remaining signal of 100% (cell-free assay; 0.5 µM).
For `COc1cc(Nc2cnc(C#N)c(O[C@H](C)CN(C)C)n2)ncc1-c1cnn(C)c1`, the remaining activity was 79% (enzyme activity, inhibitor, radiometric; 10 µM).
`COc1cc2ncnc(Nc3ccc(Oc4ccccc4)c(C)c3C)c2cc1OC` gave an inhibition of 14% (enzyme activity, inhibitor; 1 µM).
With `Cn1c2c(c3ccc(Cl)c(Cl)c31)C(C#N)C1(CCOCC1)NC2=O` (centres unmarked) the ΔTm was -0.2 °C (thermal stability, DSF; 10 µM).
The inhibition of `Cc1ccc(-n2nc(C(C)(C)C)cc2NC(=O)Nc2ccc(OCCN3CCOCC3)c3ccccc23)cc1` is reported as -3% (enzyme activity, inhibitor; 10 µM).
With `Cc1ccc(C(=O)NCc2ccsc2)cc1C#Cc1cn(C(C)C)c2ncnc(N)c12` the activity vs control was 111% (enzyme activity, inhibitor; 1 µM).
`CCN1CCC2(CC1)NC(=O)c1c(c3ccc(Cl)c(Cl)c3n1C)C2C#N` (racemic) gave a ΔTm of 0.1 °C (thermal stability, DSF; 10 µM).
For `CC(C)(C)C(=O)c1sc(NC2CCCCC2)nc1N`, the remaining activity was 104% (enzyme activity, inhibitor; 10 µM).
`Cn1c(=O)n(-c2ccc(C(C)(C)C#N)cc2)c2c3cc(-c4cnc5ccccc5c4)ccc3ncc21` gave a remaining activity of 123% (enzyme activity, inhibitor; 10 µM).
With `N#CCCc1ccc2c(c1)-c1[nH]c3ccc([N+](=O)[O-])cc3c1CC(=O)N2` the remaining signal was 83.4% (cell-free assay; 0.5 µM).
For `Oc1cccc(-c2nc(N3CCOCC3)c3oc4ncccc4c3n2)c1`, the remaining activity was 98% (enzyme activity, inhibitor; 10 µM).
`C[C@@H](N)[C@H]1CC[C@H](C(=O)Nc2ccncc2)CC1` gave an inhibition of 7.4% (enzyme activity, inhibitor, TR-FRET; 10 µM).
For `CC(C)(O)[C@H]1CC[C@H](Nc2ccc3ncc(-c4cccc(C(F)(F)F)c4)n3n2)CC1`, the remaining activity was 98% (enzyme activity, inhibitor; 1 µM).
`CN1CCC2(CC1)NC(=O)c1c(c3ccc(Cl)c(Cl)c3n1C)C2C#N` (racemic) has a ΔTm of 0 °C (thermal stability, DSF; 10 µM).
`CNC(=O)c1cc(Oc2ccc(NC(=O)Nc3ccc(Cl)c(C(F)(F)F)c3)cc2)ccn1` gave an inhibition of -5% (enzyme activity, inhibitor; 10 µM).
The ΔTm of `Cn1c2c(c3ccc(Cl)c(Cl)c31)C(C#N)C1(CCNCC1)NC2=O` (racemic) is reported as 0.9 °C (thermal stability, DSF; 10 µM).
For `O=C(Nc1cnn(-c2csc(C(=O)NC3COC3)c2)c1)Nc1ccccc1Cl`, the remaining activity was 105% (enzyme activity, inhibitor; 5 µM).
For `COc1cc(-c2cc(-c3ccc(N4CCNCC4)cc3)cnc2C)cc(OC)c1OC`, the inhibition was 3% (enzyme activity, inhibitor; 1 µM).
The inhibition of `CC/C(=N\NC(=O)NCc1cccc(O)c1)c1ccc(O)c(C)c1O` is reported as 11% (enzyme activity, inhibitor; 0.1 µM).
The remaining activity of `Cc1cnc(NC2CCOCC2)nc1-n1cnc(C(=O)NC(CN)c2cc(F)cc(Cl)c2)c1` (centres unmarked) is reported as 106% (enzyme activity, inhibitor, radiometric; 1 µM).
